Results published in ChEMBL document CHEMBL1137366, “Novel Schiff base copper complexes of quinoline-2 carboxaldehyde as proteasome inhibitors in human prostate cancer cells” (J Med Chem, 2006).
Active and inactive are the calls of the source. No cut-off for these calls is given here.

Legend:
[1] = test system: LNCaP; assay: Cytotoxicity against human LnCaP cell line by MTT assay after 72 hrs; assay type: functional, cell-based
Outline: (§1)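 MTT growth-inhibition assay in prostate cancer cells. Cells were exposed to compounds for 72 h. IC50 was taken from the dose–response data.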

[2] = test system: PC-3; assay: Cytotoxicity against human PC3 cell line by MTT assay after 72 hrs; assay type: functional, cell-based; conditions: PC-3, 72 h; outline: as §1
[3] = test system: LNCaP; assay: Induction of apoptosis in LnCaP cells assessed as PARP cleavage by Western blot analysis; assay type: functional, cell-based; conditions: Homo sapiens
[4] = test system: LNCaP; assay: Inhibition in LnCaP cell line growth by ELISA apoptosis assay upto 20 uM; assay type: functional, cell-based; conditions: Homo sapiens
Outline: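 Apoptotic cell death in LNCaP cells measured by histone/DNA ELISA. Cells were treated for 72 h at 10 and 20 µM and compared with a control.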

[5] = biological target: T1, Proteasome Macropain subunit MB1 (Homo sapiens, UniProt P28074); assay: Inhibition of chymotrypsin-like activity of proteasome in intact LnCaP cells; assay type: cell-based
T1 sequence (P28074 whole entry): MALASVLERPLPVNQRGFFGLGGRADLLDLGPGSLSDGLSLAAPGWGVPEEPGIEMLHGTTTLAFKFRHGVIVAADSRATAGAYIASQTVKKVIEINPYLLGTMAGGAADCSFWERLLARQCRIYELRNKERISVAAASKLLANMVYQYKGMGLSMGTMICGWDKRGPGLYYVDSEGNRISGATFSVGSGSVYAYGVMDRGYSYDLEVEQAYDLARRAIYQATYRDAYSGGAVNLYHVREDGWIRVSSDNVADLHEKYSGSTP
Outline: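 Intact LNCaP cells were treated, then whole-cell extracts were assayed for proteasome chymotrypsin-like activity. CuCl2 alone served as control. IC50 values were derived.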

[6] = test system: LNCaP; assay: Induction of apoptosis in LnCaP cells measured by hydrogen peroxide assay; assay type: functional, cell-based; conditions: Homo sapiens
Outline: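 LNCaP cells were treated for 24 h at 4, 7 and 10 µM. H2O2 was then measured with the Amplex Red hydrogen peroxide kit at time points from 1 to 6 h. Absorbance was normalized to control.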

| Compound | IC50 [1] [µM] | IC50 [2] [µM] | Activity [3] | Activity [4] | IC50 [5] [µM] | Activity [6] |
| --- | --- | --- | --- | --- | --- | --- |
| NC(=S)N/N=C/c1ccc2ccccc2n1 | 16 | 21 | Active | Dose-dependent effect | ≥ 10 | inactive |
| O=C(N/N=C/c1ccc2ccccc2n1)c1ccccc1O | 20 | 31 | – | – | – | – |
| O=C(N/N=C/c1ccc2ccccc2n1)c1ccccc1 | 20 | 25 | – | – | – | – |
